Assay results taken from ChEMBL document CHEMBL2406992, “Validation of inhibitors of an ABC transporter required to transport lipopolysaccharide to the cell surface in Escherichia coli” (2013).
Values after ≈ are worked out from the molar mass of the structure shown. Active and inactive are the calls of the source. No cut-off for these calls is given here.

Tests used:
Escherichia coli [1] = assay: Antibacterial activity against Escherichia coli NR698 assessed as growth inhibition after 24 hrs by microdilution method; assay type: functional; conditions: NR698, 24 h
Escherichia coli [2] = assay: Antibacterial activity against Escherichia coli MC4100 assessed as growth inhibition after 24 hrs by microdilution method; assay type: functional; conditions: MC4100, 24 h
Escherichia coli [3] = assay: Inhibition of Escherichia coli MC4100 LptBFGC overexpressed in Escherichia coli BL21 (deltaDE3) assessed as inorganic phosphate release at 100 uM after 5 mins by molybdate method
How it was run: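 Detergent-purified LptBFGC, 0.2 μM in 50 mM Tris-HCl pH 8.0, 500 mM NaCl, 10% glycerol, 0.05% DDM. Preincubated 5 min at 25 °C with 100 μM inhibitor (2% DMSO final). Reaction started with 0.5 mM ATP at 25 °C and stopped in the linear range with 12% SDS. Phosphate was measured by modified molybdate method, relative to uninhibited DMSO control.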

Escherichia coli [4] = assay: Inhibition of Escherichia coli MC4100 His6-tagged LptB overexpressed in Escherichia coli BL21 (deltaDE3) assessed as inorganic phosphate release at 100 uM after 5 mins by molybdate method
How it was run: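 Single-point assay. Purified His-LptB (7 μM) in 50 mM Tris-HCl pH 8.0, 500 mM NaCl, 10% glycerol was preincubated 5 min at 25 °C with 100 μM inhibitor (2% DMSO final). Started with 1 mM ATP at 25 °C and quenched in the linear range with 12% SDS. Released phosphate was read by molybdate absorbance, relative to a DMSO control.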

Escherichia coli [5] = assay: Selectivity ratio of IC50 for Escherichia coli MC4100 LptBFGC to IC50 for Escherichia coli MC4100 His6-tagged LptB
Escherichia coli [6] = assay: Inhibition of Escherichia coli MC4100 LptBFGC overexpressed in Escherichia coli BL21 (deltaDE3) assessed as inorganic phosphate release after 5 mins by molybdate method
How it was run: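 LptBFGC was expressed from an LptCAB-His6 plasmid in BL21(λDE3) (50 μM IPTG, 2 h, 37 °C) and purified in DDM. Assayed at 0.2 μM in 50 mM Tris-HCl pH 8.0, 500 mM NaCl, 10% glycerol, 0.05% DDM. Varying inhibitor (2% DMSO) was preincubated 5 min at 25 °C, then ATP was added. Quenched in the linear range with SDS. Molybdate phosphate read-out, normalized to DMSO.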

Escherichia coli [7] = assay: Inhibition of Escherichia coli MC4100 His6-tagged LptB overexpressed in Escherichia coli BL21 (deltaDE3) assessed as inorganic phosphate release after 5 mins by molybdate method
How it was run: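 His-tagged LptB, Ni-NTA and size-exclusion purified, at 7 μM in 50 mM Tris-HCl pH 8.0, 500 mM NaCl, 10% glycerol. Varied inhibitor concentrations (DMSO, 2% final) were preincubated 5 min at 25 °C, then ATP was added at 25 °C. Stopped within the linear range with an equal volume of 12% SDS. Phosphate was read by modified molybdate absorbance and normalized to the DMSO control.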

SMILES | MIC (Escherichia coli [1]) [µM] | MIC (Escherichia coli [2]) [µM] | inhibition (Escherichia coli [3]) | inhibition (Escherichia coli [4]) | Ratio IC50 (Escherichia coli [5]) | inhibition (Escherichia coli [6]) | inhibition (Escherichia coli [7])
Cn1c2cc(OCCCN3CCCC3)c(O)cc2c2c3c(c(-c4ccccc4Cl)cc21)C(=O)NC3=O | 100 (≈ 50.4 µg/mL) | > 100 | Active | Active | – | – | –
O=C1NC(=O)c2c1c(-c1ccccc1Cl)cc1c2c2cc(O)c(OCCCN3CCCC3)cc2n1CCO | 100 (≈ 53.4 µg/mL) | > 100 | Active | Active | – | – | –
CSc1ccccc1-c1cc2[nH]c3ccc(O)cc3c2c2c1C(=O)NC2=O | 25 (≈ 9.36 µg/mL) | > 100 | Active | Active | – | – | –
Cn1c2cc(S(=O)(=O)CCCN3CCCC3)c(O)cc2c2c3c(c(-c4ccccc4Cl)cc21)C(=O)NC3=O | 50 (≈ 27.6 µg/mL) | > 100 | Active | Active | – | – | –

Second part, the molecule after the results:

MIC (Escherichia coli [1]) [µM] | MIC (Escherichia coli [2]) [µM] | inhibition (Escherichia coli [3]) | inhibition (Escherichia coli [4]) | Ratio IC50 (Escherichia coli [5]) | inhibition (Escherichia coli [6]) | inhibition (Escherichia coli [7]) | SMILES
25 (≈ 11.9 µg/mL) | > 100 | Active | Active | – | – | – | CN(C)CCCOc1cc2c(cc1O)c1c3c(c(-c4ccccc4Cl)cc1n2C)C(=O)NC3=O
12.5 (≈ 4.97 µg/mL) | > 100 | – | – | 6 | Dose-dependent effect | Dose-dependent effect | O=C1NC(=O)c2c1c(-c1c(Cl)cccc1Cl)cc1[nH]c3ccc(O)cc3c21
25 (≈ 9.07 µg/mL) | > 100 | – | – | – | – | – | O=C1NC(=O)c2c1c(-c1ccccc1Cl)cc1[nH]c3ccc(O)cc3c21
12.5 (≈ 5.09 µg/mL) | > 100 | Active | Active | – | – | – | O=C1NC(=O)c2c1c(-c1ccccc1Br)cc1[nH]c3ccc(O)cc3c21
